The record followed here is PubChem BioAssay AID463201 (Sanford-Burnham Center for Chemical Genomics, 2010).

Activity calls are given as the source filed them.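 How the source made its calls: active means activation above 50% at 10 µM in both replicate datasets; inactive means the rest.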

Vasopressin V2 receptor (Homo sapiens), sequence (P30518 whole entry, looked up): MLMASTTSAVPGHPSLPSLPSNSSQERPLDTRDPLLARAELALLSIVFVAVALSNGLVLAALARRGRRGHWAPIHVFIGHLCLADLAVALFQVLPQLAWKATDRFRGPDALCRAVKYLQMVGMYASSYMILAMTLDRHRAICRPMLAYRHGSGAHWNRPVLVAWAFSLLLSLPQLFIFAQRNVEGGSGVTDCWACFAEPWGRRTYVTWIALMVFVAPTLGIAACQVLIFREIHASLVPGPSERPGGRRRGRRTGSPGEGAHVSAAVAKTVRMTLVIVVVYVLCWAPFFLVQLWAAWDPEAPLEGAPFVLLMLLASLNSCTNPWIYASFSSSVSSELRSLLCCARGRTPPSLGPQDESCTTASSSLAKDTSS

This assay addresses Vasopressin V2 receptor (Homo sapiens) (UniProt P30518). Description: vasopressin V2 receptor agonist activity, SAR follow-up, selectivity assay for GPR35 antagonist project, imaging, beta-arrestin-GFP, U2OS, agonist mode (AID 463201). The settings on record: U2OS V2R beta-arrestin-GFP translocation imaging, 40 min; at 10 µM; stronger effect = higher value. The method in brief: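 Material – U2OS cells stably expressing human vasopressin receptor and beta-arrestin2-GFP · Medium – serum-free culture medium during compound exposure · Dosing – 10 µM single dose, 0.1% DMSO · Timing – compound exposure 40 min at 37 °C, then fixation · Signal – fluorescence imaging at 40x of arrestin-GFP spots after 1% PFA fixation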
As for `CC(C)c1ccc(NC(=O)CSc2nc3ccsc3c(=O)n2Cc2ccc(C(=O)O)cc2)cc1`, the activation is 0.05% (inactive).

On to `COc1ccc(/C=C2\SC(=S)N(CCCC(=O)Nc3ccc(C(=O)O)c(O)c3)C2=O)cc1OC`, for which the activation is -0.24% (inactive).

Take `Cc1ccccc1N1CCN(c2ncnc3c2cnn3Cc2ccc(Cl)cc2)CC1`: the activation is -0.16% (inactive).

Turning to `Cc1ccc(/C=C2\SC(=S)N(CCCC(=O)Nc3cccc(C(=O)O)c3)C2=O)cc1`, the activation was -0.08% (inactive).

For the molecule `COc1ccc(/C=C2\SC(=S)N(CCCC(=O)Nc3cccc(C(=O)O)c3)C2=O)cc1OC`, the activation was -0.11% (inactive).

On to `CC(/C=C1\SC(=S)N(CCCC(=O)Nc2ccc(C(=O)O)c(O)c2)C1=O)=C\c1ccccc1`, for which the activation was 0.21% (inactive).

For the molecule `COc1ccc(/C=C2\SC(=S)N(CCCC(=O)Nc3ccc(O)cc3)C2=O)cc1`, the activation was -0.03% (inactive).

Consider `Cc1c(C(=O)Nc2ccc3c(c2)OCCO3)sc2ncnc(N3CCC(C)CC3)c12`, for which the activation was -0.03% (inactive).

Regarding `Cc1ccc(/C=C2\SC(=S)N(CCCC(=O)Nc3ccc(O)cc3)C2=O)cc1`, the activation is -0.18% (inactive).

In the case of `CC(/C=C1\SC(=S)N(CCCC(=O)Nc2ccc(C(=O)O)cc2)C1=O)=C\c1ccccc1`, the activation is -0.11% (inactive).

With `CCOC(=O)c1ccc(NC(=O)CCCN2C(=O)/C(=C/c3ccc(C)cc3)SC2=S)cc1`, the activation was 0.05% (inactive).

As for `O=C(Nc1ccc2nc(SCc3ccc(Cl)cc3)sc2c1)c1ccccc1C(=O)N1CCOCC1`, the activation is 0.71% (inactive).

Turning to `Cc1nc(N2CCC(C)CC2)c2c(C)c(C(=O)Nc3ccc4c(c3)OCCO4)sc2n1`, the activation is -0.13% (inactive).

On to `CC(C)(C)c1ccc(OCCC(=O)NCCc2ccc(S(N)(=O)=O)cc2)cc1`, for which the activation was -0.05% (inactive).

On to `O=C(CCCN1C(=O)/C(=C/c2ccc3c(c2)OCO3)SC1=S)Nc1cccc(C(=O)O)c1`, for which the activation is -0.29% (inactive).

Take `Cc1ccc(Cn2ncc3c(N4CCN(c5ccccc5C)CC4)ncnc32)cc1`: the activation is -0.08% (inactive).

`CCc1ccc(/C=C2\SC(=S)N(CCCC(=O)Nc3ccc(C(=O)O)cc3)C2=O)cc1`: the activation was -0.5% (inactive).

For the molecule `O=C(CCCN1C(=O)/C(=C\c2ccccc2)SC1=S)Nc1ccc(C(=O)O)cc1`, the activation is 0.29% (inactive).

For the molecule `O=C(CCCN1C(=O)/C(=C/c2ccccc2)SC1=S)Nc1ccc(C(=O)O)c(O)c1`, the activation is 1.45% (inactive).

Turning to `CCOc1ccc(NC(=O)CSc2nc3ccsc3c(=O)n2Cc2ccc(C(=O)O)cc2)cc1`, the activation is 0.24% (inactive).

In the case of `O=C(CCCN1C(=O)/C(=C\c2ccccc2)SC1=S)Nc1cccc(C(=O)O)c1`, the activation is 0.66% (inactive).

For the molecule `O=C(CCCN1C(=O)/C(=C/c2ccc3c(c2)OCO3)SC1=S)Nc1ccc(C(=O)O)c(O)c1`, the activation was 0.21% (inactive).

As for `COc1ccc(/C=C2/SC(=S)N(CCCC(=O)Nc3ccc(O)cc3)C2=O)cc1`, the activation is -0.32% (inactive).

With `COc1cccc(/C=C2\SC(=S)N(CCCC(=O)Nc3ccc(C(=O)O)cc3)C2=O)c1`, the activation was -0.18% (inactive).

Consider `Clc1ccc(Cn2ncc3c(N4CCN(c5ccccc5)CC4)ncnc32)cc1`, for which the activation was -0.08% (inactive).

Regarding `O=C(CCCN1C(=O)S/C(=C/C=C/c2ccccc2)C1=O)Nc1ccc(C(=O)O)cc1`, the activation was -0.18% (inactive).

Consider `O=C(CCCN1C(=O)S/C(=C\C=C\c2ccccc2)C1=O)Nc1ccc(C(=O)O)cc1`, for which the activation is 0.11% (inactive).

Take `O=C(Nc1ccc2nc(SCc3ccccc3)sc2c1)c1ccccc1C(=O)N1CCOCC1`: the activation was -0.18% (inactive).

In the case of `O=C(CCCN1C(=O)/C(=C/c2ccc3c(c2)OCO3)SC1=S)Nc1ccc(C(=O)O)cc1`, the activation is -0.34% (inactive).

For the molecule `O=C(CCCN1C(=O)S/C(=C/c2ccccc2)C1=S)Nc1ccc(C(=O)O)cc1`, the activation is -0.21% (inactive).
